KCNK3 inh: human KCNK3 channel inhibition, primary screen | AID 602410 | actives 0.84% (n = 340,000) | O14649 | CHO-KCNK3 thallium flux, FluxOR fluorescence; stronger effect = lower value | B-score at 10 µM;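 active = B-score under library mean minus 4 SD, starting fluorescence ratio at most library mean plus 5 SD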;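 note: more negative B-score means stronger inhibition of thallium flux through KCNK3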
KCNK9 inh: inhibitors of human KCNK9 two-pore domain potassium channel; B-score at 10 µM; HEK293 KCNK9, FluxOR thallium flux fluorescence; stronger effect = lower value; AID 488922; Q9NPC2; actives 1.2% (n = 310,000);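 active = ratio B-score over 3 SD below the library mean, with starting fluorescence within 5 SD of its mean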;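 note: negative B-score means less thallium flux so channel inhibition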
hERG rescue: hERG (human) protection from proarrhythmic block. Q12809. activation (rescue from dofetilide block), less the hit threshold, % at 10 µM. AID 1511. actives 0.51% (n = 310,000). CHO-hERG, FluxOR thallium flux, dofetilide IC70 present;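 active = activation above the mean of controls blocked by dofetilide plus 5 SD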;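 note: thallium influx through hERG after potassium depolarization seen as dye fluorescence rise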
KCNQ1 act: human KCNQ1 channel potentiation or activation. B-score at 10 µM. CHO-K1 KCNQ1, thallium flux FluxOR fluorescence; stronger effect = higher value. actives 0.35% (n = 310,000). AID 2648. P51787;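 active = fluorescence ratio B-score, a plate-corrected score, at least three library SD, with initial intensity B-score within 5 SD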
Target sequence (P51787 whole entry, looked up): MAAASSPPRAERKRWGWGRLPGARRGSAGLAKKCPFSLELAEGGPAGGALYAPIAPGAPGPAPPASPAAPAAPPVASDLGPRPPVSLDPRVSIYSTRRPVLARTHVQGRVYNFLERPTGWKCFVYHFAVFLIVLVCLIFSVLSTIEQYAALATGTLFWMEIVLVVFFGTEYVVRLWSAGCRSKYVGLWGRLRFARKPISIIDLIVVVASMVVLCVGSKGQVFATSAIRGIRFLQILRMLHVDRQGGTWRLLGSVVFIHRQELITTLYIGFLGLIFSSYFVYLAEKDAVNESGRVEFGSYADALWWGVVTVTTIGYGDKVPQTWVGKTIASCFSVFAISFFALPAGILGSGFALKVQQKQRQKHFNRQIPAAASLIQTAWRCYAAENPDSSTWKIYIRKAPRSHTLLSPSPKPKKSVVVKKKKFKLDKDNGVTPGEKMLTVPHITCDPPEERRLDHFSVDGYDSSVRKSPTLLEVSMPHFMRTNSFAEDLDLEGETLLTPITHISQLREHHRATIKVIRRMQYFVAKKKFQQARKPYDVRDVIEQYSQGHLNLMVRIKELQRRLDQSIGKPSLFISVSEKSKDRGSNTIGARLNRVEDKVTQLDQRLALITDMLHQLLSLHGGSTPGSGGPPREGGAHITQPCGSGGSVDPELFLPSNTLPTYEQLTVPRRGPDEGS
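Doses: Single concentration per compound, DMSO matched to controls | Test system: KCNQ1-transfected CHO-K1 cells | Timing: 90 min dye loading and 20 min compound exposure, both at room temperature | Measured by: Kinetic FluxOR thallium fluorescence, 10-s 1-Hz baseline, 110-s post-stimulus read | Medium: Assay buffer with matched DMSO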
Kir21 inh: Kir2.1 (mouse) channel inhibition; B-score at 10 µM; HEK293-Kir2.1, FluxOR thallium flux fluorescence; stronger effect = lower value; actives 0.85% (n = 310,000); P35561;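 active = fluorescence ratio B-score at or below minus 3 SD of library scores, with starting-brightness B-score within 2 SD, cut at about -4.2 in these data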;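 note: channel flux triggered by added potassium and thallium sulfate stimulus; B-score of peak minus minimum fluorescence over baseline after thallium stimulus; more negative B-score means stronger Kir2.1 block with less thallium influx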
KCNQ1 block: human KCNQ1 channel inhibition. actives 1.3% (n = 310,000). CHO-K1 KCNQ1, FluxOR thallium flux fluorescence; stronger effect = higher value. AID 2642. B-score at 10 µM;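 active = compounds whose thallium flux B-score, printed positive for inhibition, exceeds three library SD while starting fluorescence stays within three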;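 note: channel opened by potassium depolarization with thallium stimulus after 20 min compound exposure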
KCNK9 inh conf: confirmation of human KCNK9 potassium channel inhibitors; shares compounds with KCNK9 inh; HEK293 KCNK9 cells, FluxOR thallium flux fluorescence; inhibition, % at 10 µM; actives 43% (n = 4,900); AID 492992;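 active = thallium signal inhibited by more than 5 SD of the compound-free buffer control wells, on both duplicate plates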;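 note: 0% = assay buffer control wells without compound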
Kir21 sel: mouse Kir2.1 off-target activity of KCNK9 modulators; shares compounds with KCNK9 inh; Kir2.1 cells, FluxOR thallium flux fluorescence; inhibition, % at 10 µM; actives 4% (n = 4,900); AID 492993;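 active = thallium signal drop more than 5 SD beyond the mean of the no-compound control wells, seen in both duplicate plates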;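 note: signal is fluorescence rise after thallium addition divided by baseline fluorescence; plate controls were assay buffer only for no effect and full block by chlorpromazine control for full effect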
HEK293 Tl ctr: second counter-screen for KCNK9 modulators: effect in non-induced cells | shares compounds with KCNK9 inh | non-induced KCNK9-HEK293, FluxOR thallium flux | inhibition, % at 10 µM | actives 40% (n = 4,900);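 active = thallium signal drop beyond 5 SD of the untreated control mean, on both duplicate plates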;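 note: plate controls were buffer only IC0 wells for no effect and SID17386958 at its maximal inhibitory level for full effect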
The depositor's hits bear a star; i = inactive; . = no result shown. Rows were chosen to be rich in hits. Some 3.8% of all compounds tested hit in one or more screens of this group.

SMILES	KCNK3 inh	KCNK9 inh	hERG rescue	KCNQ1 act	Kir21 inh	KCNQ1 block	KCNK9 inh conf	Kir21 sel	HEK293 Tl ctr
O=C(O)Cn1c(COc2ccc(Cl)cc2)nc2ccccc21	i	i	-7	i	2.1	i	.	.	.
CCOc1ccc(OCCC(=O)OC(C)C(=O)Nc2ccc(Cl)cn2)cc1 (configuration not stated)	i	.	.	.	.	.	.	.	.
O=C(Nc1cc(Cl)cc(Cl)c1)N1CCN(C(=O)C2CCCO2)CC1 (configuration not stated)	i	i	-6	i	-0.66	i	.	.	.
COCc1cc(=O)[nH]c(N2CCN(c3ccccc3OC)CC2)n1	i	i	-2	i	-2.6	i	.	.	.
CSc1ccc(S(=O)(=O)N2CCC(C(=O)NCc3cccnc3)CC2)cc1	i	i	-9	i	0.76	i	.	.	.
CC[C@@H]1CC=C[C@H]2[C@H]1C(=O)N(Cc1ccccc1)[C@H]2c1ccc(C(F)(F)F)cc1	i	-8.5*	-13	i	0.6	i	50%*	i	48%*
Cc1cnc(C(=O)OCC(=O)Nc2ccc(OCc3ccccc3)cc2)cn1	i	.	.	.	.	.	.	.	.
C=CCc1cc(Cl)ccc1OCCCNC(C)C	i	i	-3	i	-3.1	i	.	.	.
Cc1ccc2c(c1)N(C(=O)c1ccco1)C(C)(C)c1ssc(=S)c1-2	i	-8.3*	-1	i	0.58	i	38%*	i	30%*
[O-][n+]1onc2c1C(N1CCOCC1)CCC2N1CCOCC1 (configuration not stated)	i	i	-9	i	-2.7	i	.	.	.
Cc1ccc(-n2nc3c(=O)n(CCCC(=O)NCc4ccccc4C)nc(C)c3c2C)cc1	i	i	-10	i	-0.39	i	.	.	.
Nc1ccc(Cc2ccc([N+](=O)[O-])cc2)cc1	i	.	.	.	.	.	.	.	.
Cc1ccc(C)c(NC(=S)N/N=C2/CCCCc3ccccc32)c1	i	i	-4	i	0.42	i	i	i	i
CCCCN(C(=O)c1cccc2c(=O)c(C)c(-c3ccccc3)oc12)c1ccccc1	i	-10*	-9	i	0	i	40%*	i	34%*
COc1ccc(C(=O)C2CCCN(C(=O)c3cccc(N(C)C)c3)C2)cc1OC (configuration not stated)	i	i	-7	i	0.99	i	i	i	i
O=C1c2ccccc2C(Nc2ccc(Cl)cn2)N1c1ccccn1 (configuration not stated)	i	-9.8*	-8	i	-0.09	i	37%*	i	i
C#CCOCCOCCOCCNc1nc(N2CCOCC2)nc(N2CCN(C(=O)CCCCCCCCCCNC(=O)[C@@H]([C@H](C)O)n3cc(C)nn3)CC2)n1	i	.	.	.	.	.	.	.	.
CCOc1ccc2c(C)cc(=O)oc2c1OCC	i	i	-4	i	1.1	i	.	.	.
Cc1cc(Cl)ccc1C(=O)C1CCCN(C(=O)c2cc(C(C)C)no2)C1 (configuration not stated)	i	i	-15	i	-0.61	i	i	i	i
COC(=O)COC(=O)c1ccccc1NC(=O)c1ccccc1	i	i	-3	i	0	i	.	.	.
O=C(Nc1cccc(Cl)c1N1CCCC1)c1ccco1	i	-9.9*	-8	i	0	i	i	i	29%*
O=S1(=O)C=C(Oc2ccc(F)cc2)c2ccccc21	i	i	-7	i	0.38	i	.	.	.
O=C(N/N=C/c1ccc(-c2cccc(C(F)(F)F)c2)o1)c1cccc(F)c1	i	-9.9*	-19	i	1.9	i	i	i	i
CCC(=O)N1c2ccc(S(=O)(=O)CCC(=O)N3CCN(c4ccccc4F)CC3)cc2CC1C (configuration not stated)	i	i	-10	i	-1	i	.	.	.
C=CCN(C(=O)CN1CCCCC1)c1nc(-c2ccccc2)cs1	i	i	-2	i	-1.3	i	.	.	.
SMILES	KCNK3 inh	KCNK9 inh	hERG rescue	KCNQ1 act	Kir21 inh	KCNQ1 block	KCNK9 inh conf	Kir21 sel	HEK293 Tl ctr
COc1ccc(CNc2nc3ccccc3n2C)c(OC)c1	i	i	-11	i	-0.07	i	.	.	.
O=C(c1ccc(Cl)cc1)C1CCCN(C(=O)/C=C/c2ccccn2)C1 (configuration not stated)	i	i	-9	i	0.43	i	i	i	i
Cc1ccc(OCCn2c(=S)[nH]c3ccccc32)c(C(C)C)c1	i	i	-10	i	-1.8	i	i	42%*	i
CCOC(=O)C1CCN(Cc2coc3c(Cl)cc(Cl)cc3c2=O)CC1	i	i	-10	i	-1.2	i	i	i	i
CN1N=C2c3ccccc3CCC2C1c1ccc(C(F)(F)F)cc1 (configuration not stated)	.	i	-4	i	0.37	i	.	.	.
CCOC(=O)C1CCCN(Cc2cc(=O)oc3cc(C)c(C(C)C)cc23)C1 (configuration not stated)	i	-9.2*	-11	i	-1.8	i	52%*	i	42%*
O=C(COC(=O)c1ccc(OC(F)F)cc1)NCCC1=CCCCC1	i	.	.	.	.	.	.	.	.
COc1cccc(S(=O)(=O)N2CCN(Cc3ccc4c(c3)OCO4)CC2)c1	i	i	-9	i	-1.6	i	i	i	i
COc1ccccc1NC(=O)Cc1noc(CSc2cccc[n+]2[O-])n1	i	i	-9	i	1.9	i	.	.	.
C/C(=C\C(=O)C(F)(F)F)Nc1ccc(C(F)(F)F)cc1	i	i	-6	i	0.56	i	.	.	.
